Series [1] in a line: Cytotoxicity against human BRCA1-deficient MDA-MB-436 cells assessed as growth inhibition. In kind it is cell-based. Put shortly:
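Proliferation assay in BRCA1-mutant human breast cancer MDA-MB-436 cells. Six concentrations per test. CC50 calculated by Logit method from at least three independent tests.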

Series [2] can be described thus: Cytotoxicity against Chinese hamster BRCA2-deficient VC8 cells assessed as growth inhibition. Format: cell-based. To be noted: Cricetulus griseus, V-C8. An outline of the steps:
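V-C8 (BRCA2-deficient Chinese hamster lung fibroblasts) grown in F12 with 10% FBS, 37 °C, 5% CO2. Six concentrations per test. CC50 is the concentration reducing proliferation and growth by 50%, calculated by Logit method from at least three independent tests.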

A short description of series [3]: Cytotoxicity against Chinese hamster V79 cells expressing wild type BRCA2 assessed as growth inhibition. In kind it is cell-based, Cricetulus griseus. An outline of the steps: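 V79 (wild-type Chinese hamster lung fibroblasts) grown in RPMI-1640 with 10% FBS, 37 °C, 5% CO2. Six concentrations per test. CC50 is the concentration reducing proliferation and growth by 50%, calculated by Logit method from at least three independent tests.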

For series [4], the target named is Poly [ADP-ribose] polymerase 1 (Homo sapiens, UniProt P09874). As to the kind of experiment: Inhibition of human recombinant PARP1 after 1 hr by ELISA.
A short description of series [5]: Ratio of AZD2281 CC50 to compound CC50 for Chinese hamster BRCA2-deficient VC8 cells. In kind it is ADME, cell-based, Cricetulus griseus.

This note sets out measurements from ChEMBL document CHEMBL2321760, “Design, synthesis, and biological evaluation of a series of benzo[de][1,7]naphthyridin-7(8H)-ones bearing a functionalized longer chain appendage as novel PARP1 inhibitors” (J Med Chem, 2013).

Molecules are shown by their SMILES. A value given as a limit tells only on which side of the number the result lay.

Chain of Poly [ADP-ribose] polymerase 1 (P09874 whole entry): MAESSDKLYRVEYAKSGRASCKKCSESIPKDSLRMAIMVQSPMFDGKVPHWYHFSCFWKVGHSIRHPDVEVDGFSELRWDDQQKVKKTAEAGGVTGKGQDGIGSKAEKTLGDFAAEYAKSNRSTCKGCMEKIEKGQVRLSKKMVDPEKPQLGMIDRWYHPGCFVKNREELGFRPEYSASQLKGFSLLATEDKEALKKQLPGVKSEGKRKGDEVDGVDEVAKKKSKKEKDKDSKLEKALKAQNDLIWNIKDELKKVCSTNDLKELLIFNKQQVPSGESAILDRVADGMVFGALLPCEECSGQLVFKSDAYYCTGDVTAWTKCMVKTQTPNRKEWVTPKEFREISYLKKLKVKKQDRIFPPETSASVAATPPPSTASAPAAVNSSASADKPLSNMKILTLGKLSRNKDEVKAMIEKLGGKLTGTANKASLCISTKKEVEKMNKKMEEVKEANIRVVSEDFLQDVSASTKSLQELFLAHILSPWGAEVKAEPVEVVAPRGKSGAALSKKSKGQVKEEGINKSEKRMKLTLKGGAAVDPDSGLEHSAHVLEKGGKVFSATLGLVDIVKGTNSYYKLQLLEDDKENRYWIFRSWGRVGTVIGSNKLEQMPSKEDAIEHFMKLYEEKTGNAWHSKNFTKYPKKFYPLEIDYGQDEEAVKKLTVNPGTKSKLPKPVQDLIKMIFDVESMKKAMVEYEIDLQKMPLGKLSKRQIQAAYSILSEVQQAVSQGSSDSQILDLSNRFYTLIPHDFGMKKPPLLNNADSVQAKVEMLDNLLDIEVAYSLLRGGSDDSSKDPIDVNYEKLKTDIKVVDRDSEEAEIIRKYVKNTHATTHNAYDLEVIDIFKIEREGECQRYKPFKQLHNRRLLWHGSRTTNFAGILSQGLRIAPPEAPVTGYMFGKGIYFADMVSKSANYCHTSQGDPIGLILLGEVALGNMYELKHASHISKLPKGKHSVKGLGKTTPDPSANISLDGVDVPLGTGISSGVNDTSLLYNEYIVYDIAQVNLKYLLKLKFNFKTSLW

On to `O=C(c1cc(Cc2n[nH]c(=O)c3ccccc23)ccc1F)N1CCc2cccc3c2C1CC3F` (centres undefined), for which the results for the CC50 in series [1], in series [2] and in series [3] were 4300 nM, more than 10000 nM and more than 10000 nM, respectively. Further, the IC50 (in general, the concentration that gives 50% inhibition) in series [4] was determined as 0.56 nM.

Regarding `O=C(CCN1CCc2cccc3c2C1CNC3=O)NCC(=O)N1CCN(c2ccccc2F)CC1` (centres undefined), the half-inhibitory concentration (IC50) in series [4] came to 8960 nM.

With `O=C(CN1CCc2cccc3c2C1CNC3=O)N[C@H](Cc1ccccc1)C(=O)N1CC=C(c2ccc(F)cc2)CC1` (some centres undefined), the IC50 in series [4] was more than 10000 nM.

Turning to `CN(C(=O)c1cc(Cc2n[nH]c(=O)c3ccccc23)ccc1F)C1CC(=O)c2ccccc21` (centres undefined), the cytotoxic concentration (CC50) – broadly, the concentration that lowers cell viability or growth by half – was 4680 nM in series [2] and more than 10000 nM in series [3]. Besides, the 50% inhibitory concentration (IC50) in series [4] was determined as 11.2 nM.

With `O=C(NC1CC(=O)c2ccccc21)c1cc(Cc2n[nH]c(=O)c3ccccc23)ccc1F` (centres undefined), the CC50 in series [2] and in series [3] was more than 10000 nM each time. Besides, in series [4], the IC50 is 83.9 nM.

As to `O=C1NCC2c3c(cccc31)CCN2C(=O)C1CCCN1C(=O)c1cc(Cc2n[nH]c(=O)c3ccccc23)ccc1F` (centres undefined), the cytotoxic concentration (CC50) in series [2] was more than 1000 nM; in series [3], more than 10000 nM. In addition, in series [4], the IC50 worked out at 45 nM.

Regarding `O=C1NCC2c3c(cccc31)CCN2C(=O)c1cc(Cc2n[nH]c(=O)c3c2CCCC3)ccc1F` (centres undefined), the Ratio in series [5] is given as 2. For the same compound, the CC50 in series [2] is 114 nM; in series [3], more than 10000 nM. For the same compound, in series [4], the half-inhibitory concentration (IC50) was determined as 1.8 nM.

As for `COc1ccc(N2CCN(C(=O)CNC(=O)CCCN3CCc4cccc5c4C3CNC5=O)CC2)cc1` (centres undefined), the IC50 in series [4] was 8890 nM.

On to `O=C1NCC2c3c(cccc31)CCN2CC(=O)N1CC2CCCNC2C1` (centres undefined), for which the IC50 in series [4] came to 9350 nM.

Consider `O=C1NCC2c3c(cccc31)CCN2C(=O)C1CCN(C(=O)c2cc(Cc3n[nH]c(=O)c4ccccc34)ccc2F)CC1` (centres undefined), for which the CC50 in series [1] was 344 nM; in series [2], more than 1000 nM; in series [3] it was more than 10000 nM. Further, in series [4], the IC50 was found to be 1.9 nM.

For `C[C@@H](NC(=O)CN1CCc2cccc3c2C1CNC3=O)C(=O)N1CC=C(c2ccc(F)cc2)CC1` (some centres undefined), in series [4], the IC50 came to 210 nM.

With `O=C(NC1CNC(=O)c2ccccc21)c1cccc(Cc2n[nH]c(=O)c3ccccc23)c1` (centres undefined), the CC50 in series [2] and in series [3] was more than 10000 nM throughout. Further, in series [4], the IC50 is 146 nM.

Take `COc1ccc(N2CCN(C(=O)CNC(=O)CCN3CCc4cccc5c4C3CNC5=O)CC2)cc1` (centres undefined): the IC50 in series [4] stood at 8720 nM.

`O=C(NC1CNC(=O)c2ccccc21)c1cc(Cc2n[nH]c(=O)c3ccccc23)ccc1F` (centres undefined): the CC50 in series [2] and in series [3] was more than 10000 nM throughout. Further, the IC50 in series [4] came to 86.3 nM.

As to `O=C1NCC2c3c(cccc31)CCN2CC(=O)N1CCC2CNCC21` (centres undefined), in series [4], the IC50 was 9380 nM.

As to `O=C(NCC(=O)N1CCc2cccc3c2C1CNC3=O)c1cc(Cc2n[nH]c(=O)c3ccccc23)ccc1F` (centres undefined), the CC50 in series [2] was more than 1000 nM; in series [3] it was more than 10000 nM. Further, the IC50 in series [4] was 33 nM.

Turning to `O=C(c1cc(Cc2n[nH]c(=O)c3ccccc23)ccc1F)N1Cc2cccc3c2C(C1)NCC3` (centres undefined), the CC50 in series [1] was 556 nM; in series [2] it was 630 nM; in series [3], more than 10000 nM. In series [4], the IC50 turned out to be 1.39 nM.

Consider `O=C(c1cc(Cc2n[nH]c(=O)c3ccccc23)ccc1F)N1CCc2cccc3c2C1CC3O` (centres undefined), for which the CC50 in series [2] and in series [3] was more than 10000 nM throughout. For the same compound, in series [4], the IC50 was determined as 86.2 nM.
